Measured values reported in ChEMBL document CHEMBL3997796 (J Med Chem, 2017).
Calls of active or inactive are those of the source. The rule behind the calls is not given here.

What was measured:
Autotaxin [1] = target: T1, Autotaxin (Homo sapiens, UniProt Q13822); test: Inhibition of recombinant human C-terminal FLAg-tagged ATX nucleotide pyrophosphate phosphatase activity expressed in baculovirus infected sf9 cells using pNP-TMP as substrate measured every 2 mins for 1 hr by fluorescence assay
Autotaxin [2] = target: T1, Autotaxin; test: Inhibition of recombinant human C-terminal FLAg-tagged ATX lysophospholipase D activity expressed in baculovirus infected sf9 cells using FRET based FS-3 substrate measured every 2 mins for 1 hr by fluorescence assay
[3] = target: T2, Glycerophosphocholine cholinephosphodiesterase ENPP6 (Homo sapiens) (UniProt Q6UWR7); test: Inhibition of ENPP6 (unknown origin) using pNPPC as substrate measured every 2 mins for 1 hr by […]
T2 sequence (whole entry): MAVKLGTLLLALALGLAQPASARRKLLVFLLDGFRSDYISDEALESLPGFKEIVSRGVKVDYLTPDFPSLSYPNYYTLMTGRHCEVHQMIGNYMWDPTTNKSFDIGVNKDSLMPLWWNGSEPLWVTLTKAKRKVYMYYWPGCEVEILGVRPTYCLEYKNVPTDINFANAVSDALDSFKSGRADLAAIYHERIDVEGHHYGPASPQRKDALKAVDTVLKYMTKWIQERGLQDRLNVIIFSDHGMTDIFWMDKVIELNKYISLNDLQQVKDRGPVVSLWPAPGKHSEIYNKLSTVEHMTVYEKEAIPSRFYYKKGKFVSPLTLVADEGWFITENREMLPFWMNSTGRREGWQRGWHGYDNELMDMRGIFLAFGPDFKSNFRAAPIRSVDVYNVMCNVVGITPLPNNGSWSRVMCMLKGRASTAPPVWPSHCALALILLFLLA
In short: (§1)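 10 nM ENPP6 or ENPP7, 10 μM pNPPC, compound 0–10 μM, triplicate; ENPP6 buffer 100 mM Tris, 500 mM NaCl, 0.05% Triton pH 9.0; ENPP7 buffer 50 mM Tris, 150 mM NaCl, 10 mM taurocholate pH 8.5; 405 nm absorbance every 2 min for 1 h.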

[4] = target: T3, Ectonucleotide pyrophosphatase/phosphodiesterase family member 7 (Homo sapiens) (UniProt Q6UWV6); test: Inhibition of ENPP7 (unknown origin) using pNPPC as substrate measured every 2 mins for 1 hr by […]; in short: as §1
T3 sequence (whole entry): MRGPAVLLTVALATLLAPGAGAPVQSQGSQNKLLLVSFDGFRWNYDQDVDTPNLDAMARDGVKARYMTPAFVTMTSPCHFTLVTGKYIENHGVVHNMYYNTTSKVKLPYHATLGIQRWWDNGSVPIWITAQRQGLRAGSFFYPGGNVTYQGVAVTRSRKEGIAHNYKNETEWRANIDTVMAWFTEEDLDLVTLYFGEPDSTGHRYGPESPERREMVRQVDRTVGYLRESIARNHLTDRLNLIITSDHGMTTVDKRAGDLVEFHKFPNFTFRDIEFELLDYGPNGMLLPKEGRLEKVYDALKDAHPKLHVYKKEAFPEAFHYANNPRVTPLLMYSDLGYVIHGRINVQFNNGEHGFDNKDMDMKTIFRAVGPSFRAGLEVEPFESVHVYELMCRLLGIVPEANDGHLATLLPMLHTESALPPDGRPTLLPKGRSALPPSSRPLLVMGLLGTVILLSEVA

Autotaxin [5] = target: T1, Autotaxin; test: Inhibition of ATX (unknown origin) expressed in human A2058 cells assessed as inhibition of LPC-induced cell invasion after 20 hrs by calcein-AM dye based matrigel-mediated Boyden chamber assay
Autotaxin [6] = target: T1, Autotaxin; test: Competitive inhibition of recombinant human C-terminal FLAg-tagged ATX expressed in baculovirus infected sf9 cells using varying levels of FRET based FS-3 substrate at 0.5 to 2 times IC50 measured every 2 mins for 1 hr by Michaelis-Menten plot analysis
Autotaxin [7] = target: T1, Autotaxin; test: Inhibition of ATX (unknown origin) expressed in human A2058 cells assessed as inhibition of LPC-induced cell invasion at 10 uM after 20 hrs by calcein-AM dye based matrigel-mediated Boyden chamber assay
[8] = target: Lysophosphatidic acid receptor 1 (Homo sapiens, UniProt Q92633); test: Antagonist activity at LPA1 receptor (unknown origin) expressed in rat RH7777 cells assessed as inhibition of LPA-induced intracellular calcium level measured every 3.42 secs for 70 secs by Fura-2-AM dye based fluorescence assay; format: functional, cell-based
Sequence of Lysophosphatidic acid receptor 1 (Q92633 whole entry): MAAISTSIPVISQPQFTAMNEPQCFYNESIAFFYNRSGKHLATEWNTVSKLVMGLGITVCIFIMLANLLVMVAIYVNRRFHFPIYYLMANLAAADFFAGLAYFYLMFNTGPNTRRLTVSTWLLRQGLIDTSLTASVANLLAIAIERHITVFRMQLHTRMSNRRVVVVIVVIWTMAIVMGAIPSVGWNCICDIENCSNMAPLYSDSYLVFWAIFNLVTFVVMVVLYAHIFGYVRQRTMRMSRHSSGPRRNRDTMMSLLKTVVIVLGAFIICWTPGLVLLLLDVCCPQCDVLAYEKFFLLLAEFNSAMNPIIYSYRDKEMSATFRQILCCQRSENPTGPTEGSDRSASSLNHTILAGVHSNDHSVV

[9] = target: Lysophosphatidic acid receptor 2 (Homo sapiens) (UniProt Q9HBW0); test: Antagonist activity at LPA2 receptor (unknown origin) expressed in MEF cells assessed as inhibition of LPA-induced intracellular calcium level up to 100 uM measured every 3.42 secs for 70 secs by Fura-2-AM dye based fluorescence assay; format: functional, cell-based
Sequence of Lysophosphatidic acid receptor 2 (Homo sapiens) (Q9HBW0 whole entry): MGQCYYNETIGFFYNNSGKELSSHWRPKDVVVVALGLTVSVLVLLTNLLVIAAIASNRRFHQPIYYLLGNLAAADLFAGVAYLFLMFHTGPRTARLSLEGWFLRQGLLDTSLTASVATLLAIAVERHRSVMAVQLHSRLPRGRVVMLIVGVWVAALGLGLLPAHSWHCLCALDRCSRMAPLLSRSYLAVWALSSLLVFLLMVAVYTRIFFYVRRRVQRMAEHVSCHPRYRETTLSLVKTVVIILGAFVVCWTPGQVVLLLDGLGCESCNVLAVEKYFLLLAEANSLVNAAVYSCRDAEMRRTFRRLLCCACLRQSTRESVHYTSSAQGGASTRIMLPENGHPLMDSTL

[10] = target: Lysophosphatidic acid receptor 5 (Homo sapiens) (UniProt Q9H1C0); test: Antagonist activity at FLAG-tagged LPA5 receptor (unknown origin) expressed in rat B103 cells assessed as inhibition of LPA-induced intracellular calcium level up to 100 uM measured every 3.42 secs for 70 secs by Fura-2-AM dye based fluorescence assay; format: functional, cell-based
Sequence of Lysophosphatidic acid receptor 5 (Homo sapiens) (Q9H1C0 whole entry): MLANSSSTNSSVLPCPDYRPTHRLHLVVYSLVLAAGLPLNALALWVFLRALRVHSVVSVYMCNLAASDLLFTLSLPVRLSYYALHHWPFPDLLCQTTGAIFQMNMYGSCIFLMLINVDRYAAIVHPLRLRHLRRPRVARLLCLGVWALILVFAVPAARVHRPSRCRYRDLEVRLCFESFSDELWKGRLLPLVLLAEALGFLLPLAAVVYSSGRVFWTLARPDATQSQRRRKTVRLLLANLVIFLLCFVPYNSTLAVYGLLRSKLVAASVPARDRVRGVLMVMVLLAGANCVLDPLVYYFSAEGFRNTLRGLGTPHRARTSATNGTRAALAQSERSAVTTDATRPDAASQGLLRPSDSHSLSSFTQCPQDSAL

[11] = target: T4, Lysophosphatidic acid receptor 3 (Homo sapiens) (UniProt Q9UBY5); test: Antagonist activity at LPA3 receptor (unknown origin) expressed in rat RH7777 cells assessed as inhibition of LPA-induced intracellular calcium level up to 100 uM measured every 3.42 secs for 70 secs by Fura-2-AM dye based fluorescence assay; format: functional, cell-based
T4 sequence (whole entry): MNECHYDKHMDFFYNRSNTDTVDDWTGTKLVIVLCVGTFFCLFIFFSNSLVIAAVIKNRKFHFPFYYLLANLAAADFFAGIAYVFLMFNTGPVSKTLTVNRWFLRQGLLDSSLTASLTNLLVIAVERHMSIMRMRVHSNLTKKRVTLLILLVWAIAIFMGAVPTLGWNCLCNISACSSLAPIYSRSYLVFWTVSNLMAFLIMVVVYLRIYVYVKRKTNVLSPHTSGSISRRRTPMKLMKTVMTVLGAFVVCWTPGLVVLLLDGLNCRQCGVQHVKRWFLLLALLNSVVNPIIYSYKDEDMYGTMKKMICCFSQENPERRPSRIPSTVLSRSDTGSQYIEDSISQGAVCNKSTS

[12] = target: Lysophosphatidic acid receptor 4 (Homo sapiens) (UniProt Q99677); test: Antagonist activity at LPA4 receptor (unknown origin) expressed in CHO cells assessed as inhibition of LPA-induced intracellular calcium level up to 100 uM measured every 3.42 secs for 70 secs by Fura-2-AM dye based fluorescence assay; format: functional, cell-based
Sequence of Lysophosphatidic acid receptor 4 (Homo sapiens) (Q99677 whole entry): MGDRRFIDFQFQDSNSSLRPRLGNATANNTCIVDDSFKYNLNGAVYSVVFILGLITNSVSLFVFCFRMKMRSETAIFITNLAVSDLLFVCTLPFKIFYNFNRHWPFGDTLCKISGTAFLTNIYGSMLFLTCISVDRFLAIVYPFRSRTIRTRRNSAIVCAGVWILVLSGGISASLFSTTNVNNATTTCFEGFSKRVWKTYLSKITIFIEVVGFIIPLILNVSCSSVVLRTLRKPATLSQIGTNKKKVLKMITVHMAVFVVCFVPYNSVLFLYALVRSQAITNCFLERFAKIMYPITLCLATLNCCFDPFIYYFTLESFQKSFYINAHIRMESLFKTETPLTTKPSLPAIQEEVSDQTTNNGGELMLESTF

COc1cc(NC(=O)c2cc(S(=O)(=O)N3CCOCC3)c(Cl)cc2Cl)cc(OC)c1OC
inhibition (Autotaxin [1]): inactive | IC50 (Autotaxin [2]): > 1000 nM | inhibition [3]: inactive | inhibition [4]: inactive

O=S(=O)(c1cc(C(=S)Nc2cccc(F)c2)c(Cl)cc1Cl)N1CCOCC1
inhibition (Autotaxin [1]): inactive | inhibition [3]: inactive | inhibition [4]: inactive

O=S(=O)(c1cc(CNc2ccc(F)c(F)c2)c(Cl)cc1Cl)N1CCOCC1
inhibition (Autotaxin [1]): inactive | IC50 (Autotaxin [2]): > 1000 nM | inhibition [3]: inactive | inhibition [4]: inactive

N#Cc1c(F)cc(NC(=O)c2cc(S(=O)(=O)N3CCOCC3)c(Cl)cc2Cl)cc1F
inhibition (Autotaxin [1]): inactive | inhibition [3]: inactive | inhibition [4]: inactive

O=C(Nc1cc(F)c(F)c(F)c1)c1cc(NN2CCOCC2)c(Cl)cc1Cl
inhibition (Autotaxin [1]): inactive | IC50 (Autotaxin [2]): > 1000 nM | inhibition [3]: inactive | inhibition [4]: inactive

COc1cc(Cl)c(C(=O)Nc2cc(F)c(C(=O)O)c(F)c2)cc1S(=O)(=O)N1CCOCC1
inhibition (Autotaxin [1]): inactive | IC50 (Autotaxin [2]): > 1000 nM | inhibition [3]: inactive | inhibition [4]: inactive

CN(C(=O)c1cc(S(=O)(=O)N2CCOCC2)c(Cl)cc1Cl)c1cccc(F)c1
inhibition (Autotaxin [1]): inactive | IC50 (Autotaxin [2]): > 1000 nM | inhibition [3]: inactive | inhibition [4]: inactive

O=S(=O)(c1cc(CNc2cc(F)c(F)c(F)c2)c(Cl)cc1Cl)N1CCOCC1
inhibition (Autotaxin [1]): inactive | inhibition [3]: inactive | inhibition [4]: inactive

CS(=O)(=O)N(C(=O)c1cc(NN2CCOCC2)c(Cl)cc1Cl)c1cc(F)c(F)c(F)c1
inhibition (Autotaxin [1]): inactive | IC50 (Autotaxin [2]): > 1000 nM | inhibition [3]: inactive | inhibition [4]: inactive

CN1CCN(S(=O)(=O)c2cc(C(=O)Nc3cc(F)c(F)c(F)c3)c(Cl)cc2Cl)CC1
inhibition (Autotaxin [1]): inactive | inhibition [3]: inactive | inhibition [4]: inactive

O=S(=O)(c1cc(C(=S)Nc2cc(Cl)c(F)c(Cl)c2)c(Cl)cc1Cl)N1CCOCC1
inhibition (Autotaxin [1]): inactive | IC50 (Autotaxin [2]): 98 nM | inhibition [3]: inactive | inhibition [4]: inactive

COC(=O)c1c(F)cc(NC(=O)c2cc(S(=O)(=O)N3CCOCC3)c(Cl)cc2Cl)cc1F
inhibition (Autotaxin [1]): inactive | inhibition [3]: inactive | inhibition [4]: inactive

O=S(=O)(Nc1cc(S(=O)(=O)N2CCOCC2)c(Cl)cc1Cl)c1cccc(F)c1
inhibition (Autotaxin [1]): inactive | IC50 (Autotaxin [2]): > 1000 nM | inhibition [3]: inactive | inhibition [4]: inactive

O=C(Nc1ccc(F)c(F)c1)c1cc(S(=O)(=O)N2CCOCC2)c(Cl)cc1Cl
inhibition (Autotaxin [1]): inactive | inhibition (Autotaxin [5]): Dose-dependent effect | inhibition [3]: inactive | inhibition (Autotaxin [6]): Active | inhibition (Autotaxin [7]): Active | inhibition [4]: inactive

O=S(=O)(c1cc(N(S(=O)(=O)c2cccc(F)c2)S(=O)(=O)c2cccc(F)c2)c(Cl)cc1Cl)N1CCOCC1
inhibition (Autotaxin [1]): inactive | IC50 (Autotaxin [2]): > 1000 nM | inhibition [3]: inactive | inhibition [4]: inactive

CN1CCN(S(=O)(=O)c2cc(C(=S)Nc3cc(Cl)c(F)c(Cl)c3)c(Cl)cc2Cl)CC1
inhibition (Autotaxin [1]): inactive | inhibition [3]: inactive | inhibition [4]: inactive

O=S(=O)(c1cc(-c2nc3cc(F)c(F)cc3[nH]2)c(Cl)cc1Cl)N1CCOCC1
inhibition (Autotaxin [1]): inactive | IC50 (Autotaxin [2]): > 1000 nM | inhibition [3]: inactive | inhibition [4]: inactive

CN1CCN(S(=O)(=O)c2cc(C(=O)Nc3cc(Cl)c(F)c(Cl)c3)c(Cl)cc2Cl)CC1
inhibition (Autotaxin [1]): inactive | inhibition [3]: inactive | inhibition [4]: inactive

O=S(=O)(c1cc(-c2nc3cccc(F)c3o2)c(Cl)cc1Cl)N1CCOCC1
inhibition (Autotaxin [1]): inactive | IC50 (Autotaxin [2]): > 1000 nM | inhibition [3]: inactive | inhibition [4]: inactive

O=S(=O)(Nc1cccc(F)c1)c1cc(S(=O)(=O)N2CCOCC2)c(Cl)cc1Cl
inhibition (Autotaxin [1]): inactive | IC50 (Autotaxin [2]): > 1000 nM | inhibition [3]: inactive | inhibition [4]: inactive

O=S(=O)(Nc1cc(F)c(F)c(F)c1)c1cc(S(=O)(=O)N2CCOCC2)c(Cl)cc1Cl
inhibition (Autotaxin [1]): inactive | IC50 (Autotaxin [2]): > 1000 nM | inhibition [3]: inactive | inhibition [4]: inactive

O=C(Nc1cc(F)c(F)c(F)c1Br)c1cc(S(=O)(=O)N2CCOCC2)c(Cl)cc1Cl
IC50 [8]: Not Active | inhibition [9]: inactive | inhibition [10]: inactive | inhibition (Autotaxin [1]): inactive | inhibition [11]: inactive | IC50 (Autotaxin [2]): 18 nM | inhibition [12]: inactive | inhibition [3]: inactive | inhibition [4]: inactive

O=S(=O)(c1cc(C(=S)Nc2ccc(F)c(F)c2)c(Cl)cc1Cl)N1CCOCC1
inhibition (Autotaxin [1]): inactive | IC50 (Autotaxin [2]): 70 nM | inhibition [3]: inactive | inhibition [4]: inactive

O=C(Nc1c(F)c(F)c(F)c(F)c1F)c1cc(S(=O)(=O)N2CCOCC2)c(Cl)cc1Cl
inhibition (Autotaxin [1]): inactive | inhibition [3]: inactive | inhibition [4]: inactive

O=C(Nc1cc(Cl)c(Cl)c(Cl)c1)c1cc(S(=O)(=O)N2CCOCC2)c(Cl)cc1Cl
inhibition (Autotaxin [1]): inactive | IC50 (Autotaxin [2]): > 1000 nM | inhibition [3]: inactive | inhibition [4]: inactive
